In brackets after ≈: the same amount, converted by molar mass.
Key:
MCF7 = test: Antiproliferative activity against human MCF7 cells after 72 hrs by MTT assay; assay type: functional, cell-based; conditions: MCF7, 72 h
Method in brief: (§1)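 Monolayers grown in DMEM with 10% FBS, 2 mM L-glutamine and penicillin/streptomycin at 37 °C, 5% CO2. Seeded at 1 × 10⁴–3 × 10⁴ cells/mL on day 0. Compounds from 0.04 M DMSO stocks added at five 10-fold dilutions (10⁻⁸–10⁻⁴ M final), with matched DMSO controls, for 72 h. MTT added for 4 h, formazan dissolved in DMSO, absorbance read at 570 nm. Percentage growth calculated against time-zero and untreated OD. IC50 is 50% inhibition of proliferation.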

[1] = Antiproliferative activity against human Molt4/C8 cells; assay type: functional, cell-based; conditions: MOLT-4
Method in brief: (§2)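 Suspension cells seeded at 50 × 10³ cells/well with a range of test compound concentrations. Cell number counted with a Coulter counter after 2 days (L1210) or 3 days (Molt4/C8, CEM). IC50 is the concentration that cuts cell growth by 50% versus untreated controls, read from plots of cell number (% of control) against concentration.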

CCRF-CEM = test: Antiproliferative activity against human CEM cells; assay type: functional, cell-based; method in brief: as §2
L1210 = test: Antiproliferative activity against mouse L1210 cells; assay type: functional, cell-based; method in brief: as §2
Human alphaherpesvirus 1 [2] = test: Antiviral activity against HSV1 TK- KOS ACV -induced cytopathogenicity in HEL cells; assay type: functional; conditions: Human alphaherpesvirus 1, KOS
Coxsackievirus B4 = test: Antiviral activity against Coxsackie virus B4-induced cytopathogenicity in Vero cells; assay type: functional; conditions: Enterovirus B
[3] = tested on: Vesicular stomatitis virus; test: Antiviral activity against in Vesicular stomatitis virus-induced cytopathogenicity in HEL cells; assay type: functional
Sindbis virus = test: Antiviral activity against Sindbis virus-induced cytopathogenicity in Vero cells; assay type: functional
SW-620 = test: Antiproliferative activity against human SW620 cells after 72 hrs by MTT assay; assay type: functional, cell-based; conditions: SW-620, 72 h; method in brief: as §1
Human alphaherpesvirus 2 = test: Antiviral activity against HSV2 G-induced cytopathogenicity in HEL cells; assay type: functional; conditions: Human alphaherpesvirus 2, G
Human alphaherpesvirus 1 [4] = test: Antiviral activity against HSV1 KOS-induced cytopathogenicity in HEL cells; assay type: functional; conditions: Human alphaherpesvirus 1, KOS
MIA PaCa-2 = test: Antiproliferative activity against human MiaPaCa2 cells after 72 hrs by MTT assay; assay type: functional, cell-based; conditions: Homo sapiens, MIA PaCa-2, 72 h; read-out: IC50; method in brief: as §1
[5] = Cytotoxicity against HEL cells; assay type: cell-based; conditions: human
Method in brief: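 Cells seeded at 5 × 10³ cells/well and exposed to medium containing a range of test compound concentrations. After 3 days at 37 °C, cell morphology examined microscopically. Reported as minimum cytotoxic concentration (MCC), the concentration causing a microscopically detectable alteration of normal cell morphology.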

HeLa = test: Antiproliferative activity against human HeLa cells after 72 hrs by MTT assay; assay type: functional, cell-based; method in brief: as §1
WI-38 = test: Antiproliferative activity against human WI38 cells after 72 hrs by MTT assay; assay type: functional, cell-based; conditions: WI-38, 72 h; method in brief: as §1
[6] = tested on: Vesicular stomatitis virus; test: Antiviral activity against in Vesicular stomatitis virus- induced cytopathogenicity in HeLa cells; assay type: functional
HEp-2 = test: Antiproliferative activity against human Hep2 cells after 72 hrs by MTT assay; assay type: functional, cell-based; conditions: HEp-2, 72 h; method in brief: as §1
Punta Toro virus = test: Antiviral activity against Punta Toro virus-induced cytopathogenicity in Vero cells; assay type: functional

In the case of C=Cc1cn(C/C=C2\OC(=O)C(OCc3ccccc3)=C2OCc2ccccc2)c(=O)[nH]c1=O, the IC50 (MCF7) is reported as 3.8 µM, the IC50 [1] is reported as 7.6 µM and the IC50 (CCRF-CEM) is reported as 7.2 µM. For the same compound, the IC50 (L1210) was 7.2 µM, the MIC (Human alphaherpesvirus 1 [2]) was greater than 18 µM and the MIC (Coxsackievirus B4) was greater than 18 µM. It also gave an MIC [3] greater than 18 µM, an MIC (Sindbis virus) greater than 18 µM and an IC50 (SW-620) of 15.6 µM. It also gave an MIC (Human alphaherpesvirus 2) greater than 18 µM, an MIC (Human alphaherpesvirus 1 [4]) greater than 18 µM and an IC50 (MIA PaCa-2) of 22 µM. The MCC [5] was 87 µM, the IC50 (HeLa) was 14.5 µM and the IC50 (WI-38) was 14.3 µM. The MIC [6] was greater than 18 µM, the IC50 (HEp-2) was 14.2 µM and the MIC (Punta Toro virus) was greater than 18 µM.

Compound O=C1O/C(=C\Cn2cc(C#Cc3ccccc3)c(=O)[nH]c2=O)C(O)=C1O has an IC50 (MCF7) of 1 µM, an IC50 [1] of 8.2 µM and an IC50 (CCRF-CEM) of 7.6 µM. For the same compound, the IC50 (L1210) was 8.1 µM, the MIC (Human alphaherpesvirus 1 [2]) was greater than 4 µM and the MIC (Coxsackievirus B4) was greater than 4 µM. It also gave an MIC [3] of 4 µM (≈ 1.41 µg/mL), an MIC (Sindbis virus) greater than 4 µM and an IC50 (SW-620) of 4 µM. It also gave an MIC (Human alphaherpesvirus 2) of 4 µM (≈ 1.41 µg/mL), an MIC (Human alphaherpesvirus 1 [4]) greater than 4 µM and an IC50 (MIA PaCa-2) of 3 µM. For the same compound, the MCC [5] was 20 µM, the IC50 (HeLa) was 2 µM and the IC50 (WI-38) was 1 µM. It also gave an MIC [6] greater than 4 µM, an IC50 (HEp-2) of 3 µM and an MIC (Punta Toro virus) greater than 4 µM.

O=C1O/C(=C\Cn2cc(-c3ccco3)c(=O)[nH]c2=O)C(O)=C1O gave an IC50 (MCF7) greater than 100 µM, an IC50 [1] of no less than 500 µM and an IC50 (CCRF-CEM) of 436 µM. The IC50 (L1210) was no less than 500 µM, the MIC (Human alphaherpesvirus 1 [2]) was greater than 100 µM and the MIC (Coxsackievirus B4) was greater than 100 µM. The MIC [3] was greater than 100 µM, the MIC (Sindbis virus) was greater than 100 µM and the IC50 (SW-620) was greater than 100 µM. The MIC (Human alphaherpesvirus 2) was greater than 100 µM, the MIC (Human alphaherpesvirus 1 [4]) was greater than 100 µM and the IC50 (MIA PaCa-2) was greater than 100 µM. It also gave an MCC [5] of 100 µM, an IC50 (HeLa) greater than 100 µM and an IC50 (WI-38) greater than 100 µM. For the same compound, the MIC [6] was greater than 100 µM, the IC50 (HEp-2) was greater than 100 µM and the MIC (Punta Toro virus) was greater than 100 µM.

C#Cc1cn(C/C=C2\OC(=O)C(OCc3ccccc3)=C2OCc2ccccc2)c(=O)[nH]c1=O gave an IC50 (MCF7) of 2.9 µM, an IC50 [1] of 7.2 µM and an IC50 (CCRF-CEM) of 4.6 µM. The IC50 (L1210) was 6.8 µM, the MIC (Human alphaherpesvirus 1 [2]) was greater than 18 µM and the MIC (Coxsackievirus B4) was greater than 18 µM. For the same compound, the MIC [3] was greater than 18 µM, the MIC (Sindbis virus) was greater than 18 µM and the IC50 (SW-620) was 5 µM. It also gave an MIC (Human alphaherpesvirus 2) greater than 18 µM, an MIC (Human alphaherpesvirus 1 [4]) greater than 18 µM and an IC50 (MIA PaCa-2) of 8.7 µM. The MCC [5] was no less than 18 µM, the IC50 (HeLa) was 3.2 µM and the IC50 (WI-38) was 1.5 µM. It also gave an MIC [6] greater than 18 µM, an IC50 (HEp-2) of 4.6 µM and an MIC (Punta Toro virus) greater than 18 µM.

O=C1O/C(=C\Cn2cc(-c3ccccc3)c(=O)[nH]c2=O)C(O)=C1O showed an IC50 (MCF7) greater than 100 µM, an IC50 [1] of 322 µM and an IC50 (CCRF-CEM) of 282 µM. For the same compound, the IC50 (L1210) was 354 µM, the MIC (Human alphaherpesvirus 1 [2]) was greater than 100 µM and the MIC (Coxsackievirus B4) was greater than 100 µM. For the same compound, the MIC [3] was greater than 100 µM, the MIC (Sindbis virus) was greater than 100 µM and the IC50 (SW-620) was greater than 100 µM. The MIC (Human alphaherpesvirus 2) was greater than 100 µM, the MIC (Human alphaherpesvirus 1 [4]) was greater than 100 µM and the IC50 (MIA PaCa-2) was greater than 100 µM. It also gave an MCC [5] of 100 µM, an IC50 (HeLa) greater than 100 µM and an IC50 (WI-38) greater than 100 µM. For the same compound, the MIC [6] was greater than 100 µM, the IC50 (HEp-2) was greater than 100 µM and the MIC (Punta Toro virus) was greater than 100 µM.

For CC(C)=CCc1cn(C/C=C2\OC(=O)C(OCc3ccccc3)=C2OCc2ccccc2)c(=O)[nH]c1=O, the IC50 (MCF7) was 4 µM, the IC50 [1] was 8.3 µM and the IC50 (CCRF-CEM) was 7.7 µM. For the same compound, the IC50 (L1210) was 8.2 µM, the MIC (Human alphaherpesvirus 1 [2]) was greater than 4 µM and the MIC (Coxsackievirus B4) was greater than 4 µM. The MIC [3] was greater than 4 µM, the MIC (Sindbis virus) was greater than 4 µM and the IC50 (SW-620) was 4 µM. It also gave an MIC (Human alphaherpesvirus 2) of 4 µM (≈ 2 µg/mL), an MIC (Human alphaherpesvirus 1 [4]) of 4 µM (≈ 2 µg/mL) and an IC50 (MIA PaCa-2) of 5 µM. For the same compound, the MCC [5] was 20 µM, the IC50 (HeLa) was 2 µM and the IC50 (WI-38) was 2 µM. It also gave an MIC [6] greater than 4 µM, an IC50 (HEp-2) of 2.6 µM and an MIC (Punta Toro virus) of 4 µM (≈ 2 µg/mL).

In the case of O=C1O/C(=C\Cn2cc(-c3cccs3)c(=O)[nH]c2=O)C(O)=C1O, the IC50 (MCF7) is reported as greater than 100 µM, the IC50 [1] is reported as greater than 500 µM and the IC50 (CCRF-CEM) is reported as greater than 500 µM. The IC50 (L1210) was greater than 500 µM, the MIC (Human alphaherpesvirus 1 [2]) was greater than 100 µM and the MIC (Coxsackievirus B4) was greater than 100 µM. The MIC [3] was greater than 100 µM, the MIC (Sindbis virus) was greater than 100 µM and the IC50 (SW-620) was greater than 100 µM. It also gave an MIC (Human alphaherpesvirus 2) greater than 100 µM, an MIC (Human alphaherpesvirus 1 [4]) greater than 100 µM and an IC50 (MIA PaCa-2) greater than 100 µM. For the same compound, the MCC [5] was 100 µM, the IC50 (HeLa) was greater than 100 µM and the IC50 (WI-38) was greater than 100 µM. It also gave an MIC [6] greater than 100 µM, an IC50 (HEp-2) greater than 100 µM and an MIC (Punta Toro virus) greater than 100 µM.
